# Hits are enriched below; roughly 2.2% of the tested compounds scored in any of these assays.
# PfGluPho inh = PfG6PD enzyme inhibitors, primary screen, biochemical, fluorescence intensity, uHTS; glucose-6-phosphate dehydrogenase-6-phosphogluconolactonase (Plasmodium falciparum 3D7); PfGluPho enzyme, NADPH resazurin-diaphorase fluorescence; inhibition, % at 20 µM; 350,000 compounds, 0.78% hits;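 active means inhibition reaching at least a set limit at 20 µM in the primary screen, cut at about 59% in these data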;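 further: 0% = DMSO wells with substrate and 100% = DMSO wells lacking glucose-6-phosphate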
# Neddyl block = inhibitors of cullin neddylation, primary screen, biochemical, TR-FRET, uHTS, NAE and Ubc12. NEDD8-conjugating enzyme Ubc12 (Homo sapiens) + NEDD8-activating enzyme E1 regulatory …. inhibition, % at 25 µM. 360,000 compounds, 0.58% hits; in the data active means inhibition above about 36%
# PfM18AAP inh-1 = PfM18AAP inhibitors, malaria aminopeptidase, primary screen, biochemical, QFRET, recombinant enzyme | M18 aspartyl aminopeptidase (Plasmodium falciparum 3D7) | H-Glu-NHMec fluorogenic cleavage | inhibition, % at 7.35 µM | 290,000 compounds, 1.2% hits | AID 1822, 2009;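 active means inhibition above the campaign mean inhibition over all tested compounds plus 3 SD, cut at about 28% in these data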;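 further: 0% = plate median of test compound wells and 100% = 2 mM ZnCl2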
# HKDC1 inh = HKDC1 hexokinase inhibitors, primary screen, biochemical, fluorescence, uHTS; Q2TB90; recombinant HKDC1, G6PDH/diaphorase resazurin coupled fluorescence; inhibition, % at 20 µM; 340,000 compounds, 0.16% hits; AID 493160, 2011;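 active means inhibition above about 35% when tested at 20 µM, limit read from the data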;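 further: plate controls were DMSO wells with enzyme for no effect and DMSO wells lacking enzyme for full effect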
# Target sequence (Q2TB90 whole entry, looked up): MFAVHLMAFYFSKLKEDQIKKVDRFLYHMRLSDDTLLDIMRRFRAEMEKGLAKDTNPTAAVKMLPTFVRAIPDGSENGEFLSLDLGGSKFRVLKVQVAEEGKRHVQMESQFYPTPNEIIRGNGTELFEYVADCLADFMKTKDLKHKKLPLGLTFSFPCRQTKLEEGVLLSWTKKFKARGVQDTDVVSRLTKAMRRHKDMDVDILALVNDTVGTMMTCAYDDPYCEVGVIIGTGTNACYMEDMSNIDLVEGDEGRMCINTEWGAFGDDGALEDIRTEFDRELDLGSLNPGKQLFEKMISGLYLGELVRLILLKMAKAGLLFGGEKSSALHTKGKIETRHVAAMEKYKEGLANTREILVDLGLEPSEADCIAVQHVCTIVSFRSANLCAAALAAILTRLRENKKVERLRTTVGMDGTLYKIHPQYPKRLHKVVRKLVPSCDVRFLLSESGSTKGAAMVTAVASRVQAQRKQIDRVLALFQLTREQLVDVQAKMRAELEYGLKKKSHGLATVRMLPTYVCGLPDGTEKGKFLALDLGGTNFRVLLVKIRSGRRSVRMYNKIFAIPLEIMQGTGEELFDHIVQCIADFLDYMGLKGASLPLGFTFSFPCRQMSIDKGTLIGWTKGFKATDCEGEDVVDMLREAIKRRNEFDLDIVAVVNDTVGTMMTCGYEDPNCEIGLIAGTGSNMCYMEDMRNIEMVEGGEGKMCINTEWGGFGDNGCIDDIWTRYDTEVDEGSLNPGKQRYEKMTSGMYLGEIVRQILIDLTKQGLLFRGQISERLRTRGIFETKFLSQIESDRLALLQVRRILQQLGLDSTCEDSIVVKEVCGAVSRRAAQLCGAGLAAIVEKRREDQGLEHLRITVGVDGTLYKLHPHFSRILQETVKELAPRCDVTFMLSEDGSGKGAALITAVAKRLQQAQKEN
#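 Incubation: 90 min at room temperature in dark / Material: recombinant HKDC1 (HK5) hexokinase enzyme, produced in-house / Quantity: enzyme 5 µg/mL final / Compound: one dose of 20 µM, 1% DMSO / Reagent: glucose and ATP substrates / Buffer or medium: Tris pH 8.0 buffer with MgCl2, Tween-20, BSA, BME / Technique: resorufin fluorescence at 613 nm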
# PfM18AAP inh-2 = PfM18AAP inhibitors, malaria aminopeptidase, confirmation, biochemical, QFRET, recombinant enzyme, triplicate. shares compounds with PfM18AAP inh-1. H-Glu-NHMec fluorogenic cleavage. inhibition, % at 7.35 µM. 2,400 compounds, 28% hits. AID 2170, 2009;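 active means mean inhibition over replicate wells above the hit cutoff set for the earlier primary screen, cut at about 29% in these data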;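 further: 0% = median of test compound wells and 100% = 2 mM ZnCl2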
# CTSL1 counter = cathepsin L1 inhibitors, retest, confirmation, counter-screen for PFM18AAP inhibitor project, biochemical, QFRET, triplicate | shares compounds with PfM18AAP inh-1 | purified cathepsin L1, Z-Leu-Arg-MCA fluorescence | 2,400 tested, under 10 active | inhibition, % at 5.96 µM;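 active means average inhibition across replicates above the hit cutoff set in the earlier primary screen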;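 further: 0% = median of test compound wells and 100% = Z-Phe-Ala-diazomethylketone 1 µM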
# Numbers without * were called inactive; x = not tested or not shown.
SMILES,PfGluPho inh,Neddyl block,PfM18AAP inh-1,HKDC1 inh,PfM18AAP inh-2,CTSL1 counter
Cc1cc(C)cc(OCC(=O)Nc2nc(-c3cccnc3)cs2)c1,35.2,-1.6,44.4*,-4.8,-2.5,-3.9
Cc1ccc(C)c(N(C(=O)c2snc(C(N)=O)c2N)C(C(=O)NCC2CCCO2)c2cccs2)c1 (stereo unspecified),7.5,x,1.9,-8.5,x,x
Cc1c(Cl)cccc1NC(=S)NC1CC1,9.1,3.9,0.2,1.6,x,x
CCCCC(=O)NNC(=S)NC(=O)c1ccc([N+](=O)[O-])cc1,18.2,-18.0,38.8*,-8.3,-24.6,-1.8
COc1ccccc1NC(=O)C(C)OC(=O)c1cccc(-n2cnnn2)c1 (stereo unspecified),-6.1,4.7,x,-1.5,x,x
C#CCOCCOCCOCCNc1nc(N2CCN(C(=O)CCCCCCCCCCNC(=O)[C@@H](CCC(=O)O)n3cc(CCCCCN)nn3)CC2)nc(N2CCN(C(=O)CCCCCCCCCCNC(=O)[C@H](CCCCN)n3cc(C[C@@H](C)CC)nn3)CC2)n1,51.8,-4.1,x,-3.8,x,x
COC(=O)CC1C(=O)NCCN1C(=O)c1ccc([N+](=O)[O-])cc1 (stereo unspecified),5.0,-22.1,-13.6,-5.0,x,x
Cc1cc(=O)n2c(nc3ccccc32)[nH]1,1.4,x,7.4,4.8,x,x
Cc1ccc(C)c(NC(=O)c2cc([N+](=O)[O-])cc([N+](=O)[O-])c2)c1,17.9,-23.7,-7.5,1.4,x,x
O=C(Cc1ccccc1)NN1C(=O)/C(=C/c2ccc(C(=O)O)cc2)SC1=S,-3.3,-14.4,34.3*,-1.6,-27.5,5.8
CCC(C)(C)n1nnnc1CN(Cc1cc2cc(OC)c(OC)cc2[nH]c1=O)C1CCCC1,2.3,x,32.6*,-5.1,6.2,5.3
COc1ccccc1OCCNC(=O)c1ccc2c(c1)CCC2,3.1,3.0,-5.7,-6.9,x,x
Nn1c(Cc2cccc3ccccc23)n[nH]c1=S,36.6,-4.0,32.3*,-9.8,-5.3,1.7
O=C(c1ccccc1)c1c[nH]c(C(=O)NNc2cccc(Cl)n2)c1,2.3,12.0,52.1*,2.6,31.2*,-0.6
O=C(Nn1cnnc1)c1ccc(OC(F)(F)C(F)C(F)(F)F)cc1 (stereo unspecified),-10.2,3.1,38.5*,13.2,5.5,-5.9
COc1ccc(C(=O)NCc2ccccc2CN2CCCC2)cc1S(=O)(=O)Nc1ccc(C)cc1,-2.8,1.1,x,1.4,x,x
Oc1ccc2c(c1)C1CCCC1(N1CCOCC1)O2 (stereo unspecified),13.6,-6.9,35.6*,6.6,-16.8,-3.9
CC1(C2CCC3(C)OC3C2)CO1 (stereo unspecified),5.1,2.8,x,-8.2,x,x
Cc1cc(O)c(Oc2cc(C)cc(O)c2O)c(O)c1,49.2,3.0,49.6*,5.1,36.2*,-3.2
COc1ccc(N(C(=O)C(C)C)S(=O)(=O)c2ccc3ccccc3c2)cc1,-14.8,-9.2,0.6,8.2,x,x
Nc1cc2c(cc1O)CCCC2,22.1,16.4,32.6*,-5.4,57.8*,1.2
Cc1cc(C(F)(F)F)nc(SCC(=O)NC2CCCCC2)n1,-14.5,-9.2,-2.8,-10.8,x,x
COc1ccc2nc(C)cc(SCC(=O)N/N=C/c3c(OC)ccc4ccccc34)c2c1,-4.8,x,-9.2,13.0,x,x
CCNC(=S)N(Cc1ccco1)Cc1cc2cc3c(cc2[nH]c1=O)OCCO3,5.0,6.0,-2.9,3.4,x,x
CN(C)c1ccc(C(=O)NNC(=O)Nc2ccccc2)cc1,7.5,-0.8,55.1*,-9.3,30.6*,-10.1
SMILES,PfGluPho inh,Neddyl block,PfM18AAP inh-1,HKDC1 inh,PfM18AAP inh-2,CTSL1 counter
CCOC(=O)CN1NC2(CCCC(C)C2)NC1=S (stereo unspecified),20.4,-6.9,42.9*,-3.9,-51.8,-0.8
Cc1ccc(C(=O)COC(=O)CNC(=O)COc2ccccc2C)cc1C,2.8,-0.3,-15.9,0.2,x,x
CCN(CC)c1ccc2nc3c4ccccc4c(=O)cc-3oc2c1,-3.1,x,38.4*,0.3,-41.4,-4.3
COc1ccc(NC(=O)NNC(=O)c2cc3occc3n2C)c(OC)c1,3.2,-4.9,60.8*,-3.1,38.2*,2.3
N#C/C(=C\c1coc2ccc(O)cc2c1=O)C(=O)Nc1nc2ccccc2s1,3.8,-19.0,50.8*,32.6,-15.4,-2.8
O=C(Nn1cnnc1)c1ccc(Cl)cc1,11.9,-7.6,41.9*,-5.9,25.8,0.3
CCN(CC)C(=O)c1csc(Nc2cccc3ccccc23)n1,1.7,-0.1,31.8*,10.9,-17.9,3.8
CC1CN(C(C)C(=O)NC(c2ccccc2)c2ccccc2)CC(C)O1 (stereo unspecified),-10.1,2.1,-3.6,-3.2,x,x
Cc1ccc(C(=O)Nn2cnnc2)cc1[N+](=O)[O-],-6.4,-18.7,42.8*,-9.3,38.9*,-4.5
O=C(Nc1nc2ccccc2s1)c1ccc(F)cc1,30.9,-6.0,5.9,-6.5,x,x
O=C(NC1CCCCCC1)c1ccc[nH]c1=S,33.7,1.6,53.2*,-4.3,-0.1,0.3
COc1cccc(/C=N/Nc2c(Cl)cncc2Cl)c1O,7.3,-15.1,-3.0,7.0,x,x
NC(=O)C1CCN(C(=O)CCC(=O)c2ccc(F)cc2)CC1,5.3,-5.9,-18.0,-4.3,x,x
Cc1nc2ccccn2c1C(=O)NNC(=S)Nc1ccccc1,-7.4,19.1,17.3,-3.0,x,x
NC(=O)c1c(NC(=O)C2CC=CCC2C(=O)O)sc2c1CCCCC2 (stereo unspecified),42.4,7.4,40.0*,0.8,-19.2,-1.8
COc1cc(/C=N/Nc2ccc([N+](=O)[O-])cn2)cc(OC)c1O,42.4,-36.9,37.6*,-3.1,-9.8,0.3
COc1ccc(C2CC(c3ccc(Br)cc3)=NN2C(=S)Nc2ccccc2)cc1 (stereo unspecified),17.9,-41.5,41.8*,-6.6,-19.8,9.4
CCOC(=O)CN1NC2(CCC(C)CC2)NC1=S (stereo unspecified),20.5,3.4,42.6*,-1.5,-47.9,-2.7
COc1cccc(OC)c1OCc1cc(C2C3CCCC=C3C(C#N)=C(N)C2(C#N)C#N)c(C)cc1C (stereo unspecified),19.5,16.9,36.2*,13.2,-53.7,-4.3
CCc1ccc(S(=O)(=O)Nc2cccc(-c3ccc4nnc(C)n4n3)c2)s1,7.9,5.3,x,-4.2,x,x
CCS(=O)(=O)c1ccc(O)c(NC(=O)CC2(CC(=O)O)CCCC2)c1,4.1,-1.8,-9.3,-2.1,x,x
CCc1c(C)sc(NC(=O)/C=C/C(=O)O)c1C(N)=O,-4.4,2.0,33.6*,-8.6,-41.7,-0.9
O=C(N/N=C/c1ccco1)c1cccc(NC(=O)c2ccccc2Cl)c1,-14.0,-14.0,1.6,-3.9,x,x
O=S(=O)(CCN1CCCCC1)Oc1ccc(Cl)cc1Cl,-5.1,1.8,-18.9,-2.4,x,x
CNC(=S)NNC(=O)c1sccc1C,3.9,13.4,35.4*,-5.4,19.4,-2.9
